Source: ChEMBL document CHEMBL4689842, “EUbOPEN Chemogenomics Library wave 1” (2021)

Test system: HEK-293T
Assay: Multiplex assay against HEK293T;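 for Population Tubulin-Different-Phenotype (%): share of the cells with healthy nuclei that show this phenotype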
Format: toxicity, cell-based
Details: human
Method in brief: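 Tubulin, mitochondrial-mass and membrane-permeability phenotypes are per cents of healthy-nucleus cells. Cells were gated by CellPathfinder machine learning into Hoechst high-intensity objects or normal cells, normal cells into healthy, pyknosed or fragmented nuclei, and pyknosed cells into mitotic or apoptotic. Before that, live cells stained at seeding with Hoechst33342, BioTracker Green Microtubule Cytoskeleton Dye, MitoTracker Red and Annexin V Alexa Fluor 680 were imaged on a CQ1 microscope at 37°C and 5% CO2 after compound addition.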

[1] = 12 h, 1 µM, compound concentration 1 uM, replicate 1
[2] = 12 h, 1 µM, compound concentration 1 uM, replicate 2
[3] = 12 h, 10 µM, compound concentration 10 uM, replicate 1
[4] = 12 h, 10 µM, compound concentration 10 uM, replicate 2
[5] = 24 h, 1 µM, compound concentration 1 uM, replicate 1
[6] = 24 h, 1 µM, compound concentration 1 uM, replicate 2
[7] = 24 h, 10 µM, compound concentration 10 uM, replicate 1
[8] = 24 h, 10 µM, compound concentration 10 uM, replicate 2
[9] = 48 h, 1 µM, compound concentration 1 uM, replicate 1
[10] = 48 h, 1 µM, compound concentration 1 uM, replicate 2
[11] = 48 h, 10 µM, compound concentration 10 uM, replicate 1
[12] = 48 h, 10 µM, compound concentration 10 uM, replicate 2

Question: Which results are given for `COc1ccc(NS(=O)(=O)c2sc3ccc(Cl)cc3c2C)cc1N1CCNCC1.Cl`?
Answer: Population Apoptotic (%) [1]: 40%; Population Fragmented Nuclei (%) [1]: 17%; Population Healthy Nuclei (%) [1]: 36%; Population Hoechst High Intensity Objects (%) [1]: 35%; Population Membrane Permeable-Phenotype (%) [1]: 5%; Population Mitochondria Different-Phenotype (%) [1]: 66%; Population Mitotic Cells (%) [1]: 59%; Population Normal (%) [1]: 64%; Population Pyknosed Nuclei (%) [1]: 45%; Population Tubulin-Different-Phenotype (%) [1]: 32%; Total Cell Count [1]: 385; Population Apoptotic (%) [2]: 15%; Population Fragmented Nuclei (%) [2]: 5%; Population Healthy Nuclei (%) [2]: 41%; Population Hoechst High Intensity Objects (%) [2]: 3%; Population Membrane Permeable-Phenotype (%) [2]: 15%; Population Mitochondria Different-Phenotype (%) [2]: 25%; Population Mitotic Cells (%) [2]: 84%; Population Normal (%) [2]: 96%; Population Pyknosed Nuclei (%) [2]: 53%; Population Tubulin-Different-Phenotype (%) [2]: 39%; Total Cell Count [2]: 233; Population Apoptotic (%) [3]: 71%; Population Fragmented Nuclei (%) [3]: 7%; Population Healthy Nuclei (%) [3]: 33%; Population Hoechst High Intensity Objects (%) [3]: 12%; Population Membrane Permeable-Phenotype (%) [3]: 4%; Population Mitochondria Different-Phenotype (%) [3]: 99%; Population Mitotic Cells (%) [3]: 28%; Population Normal (%) [3]: 87%; Population Pyknosed Nuclei (%) [3]: 59%; Total Cell Count [3]: 350; Population Apoptotic (%) [4]: 57%; Population Fragmented Nuclei (%) [4]: 3%; Population Healthy Nuclei (%) [4]: 16%; Population Hoechst High Intensity Objects (%) [4]: 4%; Population Membrane Permeable-Phenotype (%) [4]: 6%; Population Mitochondria Different-Phenotype (%) [4]: 86%; Population Mitotic Cells (%) [4]: 42%; Population Normal (%) [4]: 95%; Population Pyknosed Nuclei (%) [4]: 79%; Population Tubulin-Different-Phenotype (%) [4]: 96%; Total Cell Count [4]: 186; Population Apoptotic (%) [5]: 46%; Population Fragmented Nuclei (%) [5]: 21%; Population Healthy Nuclei (%) [5]: 40%; Population Hoechst High Intensity Objects (%) [5]: 39%; Population Membrane Permeable-Phenotype (%) [5]: 2%; Population Mitochondria Different-Phenotype (%) [5]: 61%; Population Mitotic Cells (%) [5]: 53%; Population Normal (%) [5]: 60%; Population Pyknosed Nuclei (%) [5]: 38%; Population Tubulin-Different-Phenotype (%) [5]: 43%; Total Cell Count [5]: 399; Population Apoptotic (%) [6]: 22%; Population Fragmented Nuclei (%) [6]: 4%; Population Healthy Nuclei (%) [6]: 58%; Population Hoechst High Intensity Objects (%) [6]: 2%; Population Membrane Permeable-Phenotype (%) [6]: 4%; Population Mitochondria Different-Phenotype (%) [6]: 36%; Population Mitotic Cells (%) [6]: 77%; Population Normal (%) [6]: 97%; Population Pyknosed Nuclei (%) [6]: 36%; Population Tubulin-Different-Phenotype (%) [6]: 54%; Total Cell Count [6]: 278; Population Apoptotic (%) [7]: 74%; Population Fragmented Nuclei (%) [7]: 10%; Population Healthy Nuclei (%) [7]: 34%; Population Hoechst High Intensity Objects (%) [7]: 21%; Population Membrane Permeable-Phenotype (%) [7]: 4%; Population Mitochondria Different-Phenotype (%) [7]: 98%; Population Mitotic Cells (%) [7]: 25%; Population Normal (%) [7]: 78%; Population Pyknosed Nuclei (%) [7]: 54%; Population Tubulin-Different-Phenotype (%) [7]: 97%; Total Cell Count [7]: 356; Population Apoptotic (%) [8]: 90%; Population Fragmented Nuclei (%) [8]: 4%; Population Healthy Nuclei (%) [8]: 25%; Population Hoechst High Intensity Objects (%) [8]: 8%; Population Membrane Permeable-Phenotype (%) [8]: 2%; Population Mitochondria Different-Phenotype (%) [8]: 97%; Population Mitotic Cells (%) [8]: 9%; Population Normal (%) [8]: 91%; Population Pyknosed Nuclei (%) [8]: 70%; Total Cell Count [8]: 187; Population Apoptotic (%) [9]: 47%; Population Fragmented Nuclei (%) [9]: 23%; Population Healthy Nuclei (%) [9]: 51%; Population Hoechst High Intensity Objects (%) [9]: 29%; Population Membrane Permeable-Phenotype (%) [9]: 1%; Population Mitochondria Different-Phenotype (%) [9]: 37%; Population Mitotic Cells (%) [9]: 52%; Population Normal (%) [9]: 70%; Population Pyknosed Nuclei (%) [9]: 25%; Population Tubulin-Different-Phenotype (%) [9]: 32%; Total Cell Count [9]: 493; Population Apoptotic (%) [10]: 15%; Population Fragmented Nuclei (%) [10]: 4%; Population Healthy Nuclei (%) [10]: 81%; Population Hoechst High Intensity Objects (%) [10]: 4%; Population Membrane Permeable-Phenotype (%) [10]: 3%; Population Mitochondria Different-Phenotype (%) [10]: 9%; Population Mitotic Cells (%) [10]: 84%; Population Normal (%) [10]: 95%; Population Pyknosed Nuclei (%) [10]: 14%; Population Tubulin-Different-Phenotype (%) [10]: 41%; Total Cell Count [10]: 485; Population Fragmented Nuclei (%) [11]: 13%; Population Healthy Nuclei (%) [11]: 39%; Population Hoechst High Intensity Objects (%) [11]: 26%; Population Membrane Permeable-Phenotype (%) [11]: 0%; Population Mitochondria Different-Phenotype (%) [11]: 100%; Population Normal (%) [11]: 73%; Population Pyknosed Nuclei (%) [11]: 47%; Population Tubulin-Different-Phenotype (%) [11]: 95%; Total Cell Count [11]: 367; Population Apoptotic (%) [12]: 77%; Population Fragmented Nuclei (%) [12]: 4%; Population Healthy Nuclei (%) [12]: 28%; Population Hoechst High Intensity Objects (%) [12]: 15%; Population Membrane Permeable-Phenotype (%) [12]: 6%; Population Mitochondria Different-Phenotype (%) [12]: 95%; Population Mitotic Cells (%) [12]: 22%; Population Normal (%) [12]: 84%; Population Pyknosed Nuclei (%) [12]: 67%; Population Tubulin-Different-Phenotype (%) [12]: 91%; Total Cell Count [12]: 188
